Bioassay records from PubChem.
PRMT1 FP inh – PRMT1 (human) inhibition, primary screen; Q99873; AID 652257; hit rate 1.3% among 370,000; inhibition, % at 2.79 µM; recombinant PRMT1, activity-based probe fluorescence polarization;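 active means inhibition above about 21% made by adding two undisclosed values, limit read from the data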
SIAE inh – human SIAE inhibition, primary screen | hit rate 0.69% among 370,000 | inhibition, % at 9.66 µM | Q9HAT2 | SIAE FP-Rh probe binding, fluorescence polarization;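 active means inhibition above a cutoff: mean of compounds within the control limits plus 3 SD of those, cut at about 17% in these data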;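 further: 0% = plate median of compound wells and 100% = probe without SIAE protein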
Target sequence (Q9HAT2 whole entry, looked up): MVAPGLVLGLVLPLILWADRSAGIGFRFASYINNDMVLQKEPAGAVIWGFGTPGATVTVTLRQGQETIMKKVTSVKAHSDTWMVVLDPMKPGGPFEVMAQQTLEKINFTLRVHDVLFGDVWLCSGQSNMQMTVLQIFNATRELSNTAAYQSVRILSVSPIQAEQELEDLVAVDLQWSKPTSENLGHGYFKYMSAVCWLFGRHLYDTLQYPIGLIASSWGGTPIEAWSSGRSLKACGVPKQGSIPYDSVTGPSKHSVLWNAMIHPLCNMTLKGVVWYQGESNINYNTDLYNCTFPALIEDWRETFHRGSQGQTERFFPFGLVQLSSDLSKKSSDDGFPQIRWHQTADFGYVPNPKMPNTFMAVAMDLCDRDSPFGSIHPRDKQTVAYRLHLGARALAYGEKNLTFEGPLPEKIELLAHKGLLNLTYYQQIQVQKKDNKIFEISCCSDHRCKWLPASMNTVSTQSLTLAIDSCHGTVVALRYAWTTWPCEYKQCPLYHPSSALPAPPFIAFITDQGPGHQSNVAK
TCR CD3 inh – human TCR-CD3 binding inhibition; TAMRA-labeled TCR probe fluorescence, biochemical; hit rate 0.37% among 360,000; inhibition, % at 9.4 µM; in the data active means inhibition above about 19%;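 further: recombinant mutant TCR 2C K166C tagged with TAMRA read by polarization; 0% = receptor in buffer alone and 100% = receptor with positive control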
HTRA1 inh – inhibitors of human serine peptidase HTRA1; Q92743; recombinant HTRA1, FP-rhodamine activity-based probe, fluorescence polarization; inhibition, % at 5.96 µM; hit rate 0.5% among 340,000; AID 504803; in the data active means inhibition above about 36%;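 further: 0% = enzyme with DMSO and 100% = wells lacking enzyme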
ABHD4 inh – inhibitors of mouse ABHD4; purified mABHD4, FP-Rh probe fluorescence polarization; hit rate 0.54% among 370,000; Q8VD66; inhibition, % at 8.92 µM; AID 720543;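 active means inhibition exceeding the mean over every tested compound plus 3 SD, cut at about 30% in these data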;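 further: 0% = plate median of compound wells and 100% = S159A mutant with DMSO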
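assay system = mABHD4 protein | compound dosing = single nominal dose of 8.92 µM, 0.89% DMSO final | read-out basis = percent inhibition of probe binding, normalized to plate controls | schedule = Enzyme–compound pre-incubation 45 min, then probe 60 min, both 25 °C | detection = fluorescence polarization, excitation 525 nm, emission 598 nm, BODIPY TMR filters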
SIAE confirm – confirmation of human SIAE inhibitors | inhibition, % at 9.66 µM | SIAE FP-Rh activity-based probe, fluorescence polarization | hit rate 13% among 2,300 | shares compounds with SIAE inh;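 active means mean inhibition of the replicates above the hit cutoff set in the primary screen, cut at about 17% in these data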;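 further: 0% = SIAE with DMSO and probe and 100% = probe without SIAE; inhibitors lower polarization as more probe stays unbound to SIAE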
* = called active by the depositor; . = not tested or not shown. Hits are enriched below; roughly 2.6% of the tested compounds scored in any of these assays.

SMILES	PRMT1 FP inh	SIAE inh	TCR CD3 inh	HTRA1 inh	ABHD4 inh	SIAE confirm
CCOc1ccc(Cl)cc1/C=C1/C(=O)ON=C1C	-0.4	17.9*	0.1	1.4	5.4	0.9
CN(C)CCNc1oc(COc2ccc(Cl)cc2Cl)nc1C#N	9.5	6.2	-1.5	0.3	11.9	.
C=CCn1c(C)nnc1SCC(=O)N1c2ccccc2NC(=O)C1(C)C	-1.6	17.9*	0.2	3.4	0.8	-8.4
CCCn1c(Nc2ccccc2C)nc2ccccc21	1.0	37.5*	-6.1	-3.8	4.0	-2.7
O=C(O)c1ccccc1NN=Cc1ccccc1	-0.4	17.7*	-8.0	3.1	6.0	2.3
O=C(Nc1cccc(Br)c1)OC1CC2CC1[C@H]1CCCCN1[C@H]2Cc1ccccc1 (stereo not given in full)	-3.3	-2.8	.	.	-3.0	.
Cc1ccc(S(=O)(=O)Nc2nc(C)c(NC(=O)Nc3ccc(Cl)cc3Cl)s2)cc1	1.2	34.6*	1.9	13.1	17.1	29.4*
Cc1cnn(-c2ccccc2)c1NC(=O)COCc1ccccc1	-3.3	2.3	.	.	-0.1	.
Nc1sccc1C(=O)NCCN1CCOCC1	9.7	19.1*	0.3	.	10.8	2.4
COc1ccccc1CNC(=O)C1CCCN(S(C)(=O)=O)C1 (stereo not given)	-0.3	23.4*	5.2	-3.0	4.0	-0.6
COC(=O)c1ccccc1NC(=O)c1onc(C)c1Cl	1.9	-5.2	0.4	2.7	-2.8	.
COC(=O)C1C(=O)c2c(n[nH]c2C)CC1(C)C (stereo not given)	-2.8	18.6*	3.6	6.8	-1.3	0.8
COc1ccc(NC(=O)N(C)C[C@H]2Oc3ccc(NS(=O)(=O)c4ccc(F)cc4)cc3C(=O)N([C@H](C)CO)C[C@@H]2C)cc1	-1.8	17.7*	5.3	-5.1	10.4	2.6
Cc1ccc(Nc2nnc(SCC(=O)Nc3ccccc3[N+](=O)[O-])s2)cc1	0.2	24.9*	1.3	-0.2	1.0	-0.5
Cc1ccc(NC2=C([N+](=O)[O-])CS(=O)(=O)C2)cc1	2.6	0.9	3.9	1.6	7.2	.
CSCCC(NC(=O)COc1ccccc1)C(=O)N1CCN(c2ccccc2O)CC1 (stereo not given)	-3.7	17.8*	-3.7	-1.8	2.4	6.6
CNc1nnc(CSc2nc(C)cc(C)n2)s1	0.4	27.3*	4.7	5.0	5.4	8.6
CCCC[C@H](C(=O)N(CC)c1ccccc1)[C@@H](O)c1ccc(C(C)=O)cc1	1.3	0.9	.	.	5.6	.
O=C(N[C@@H](Cc1cccnc1)C(=O)N1CCC[C@H]1C(=O)NCCc1ccccc1Cl)c1ccc(Cl)cc1Cl	3.5	1.0	-4.4	.	5.8	.
CN(C)N1C(N)=C(C#N)C(c2ccc(F)cc2)C2=C1CCCC2=O (stereo not given)	-0.8	18.9*	-5.4	0.4	2.4	4.9
COc1ccc(Nc2sc(C(=O)c3ccc(Cl)cc3)c(N)c2C(=O)Nc2ccccc2OC)cc1	5.6	9.0	-5.8	18.6	5.1	.
COc1cc2[nH]c(=O)n(C3CCCCC3)c(=O)c2cc1OC	-3.3	-5.2	0.3	2.3	-7.3	.
Oc1ccc(C(=S)N2CCCCCC2)cc1	1.3	22.9*	6.9	1.7	-3.9	0.2
COC(=O)[C@]12CCCCC=C1N(Cc1ccc(OC)cc1)C(=O)[C@@H]2CC(=O)N1CCC(c2ccccc2)CC1	3.0	-1.9	.	.	-5.3	.
CCOc1ccc2[nH]c3ncccc3c(=O)c2c1	3.7	6.4	3.6	14.4	-1.5	.
SMILES	PRMT1 FP inh	SIAE inh	TCR CD3 inh	HTRA1 inh	ABHD4 inh	SIAE confirm
CCOc1ccc(CN2CCNC(=O)C2CC(=O)NCCc2ccccn2)cc1 (stereo not given)	-2.9	0.4	-0.8	4.0	3.2	.
O=C(c1cnn2c(C(F)(F)F)cc(-c3cccs3)nc12)N1CCCC1	0.5	0.4	-1.4	5.8	-0.2	.
Cc1ccc(N(Cc2cc3ccc(C)cc3[nH]c2=O)C(=O)c2ccco2)cc1	1.0	-6.6	4.1	-5.3	-2.3	.
COC(=O)[C@]12C[C@H](CC(=O)NCCCCc3ccccc3)C(=O)N(CCc3ccc(OC)c(OC)c3)C1=C[C@H](C(C)C)O[C@@H]2C1CC1	-1.1	-3.5	.	.	0.6	.
Cc1ccc(-n2c(SCC(=O)Nc3ccc4cn[nH]c4c3)nnc2-c2ccccc2)cc1	-5.8	-106.5	.	.	-101.0	.
CCOc1cc(-c2nc(-c3ccccc3)c(-c3cc([N+](=O)[O-])ccc3C)[nH]2)ccc1O	2.6	24.4*	-7.4	9.7	13.4	6.5
